Data: paper PMC5814953 (Nucleic Acids Research, 2017)
Ends that are not written are not given here. Peptide text beside a SMILES is read from it. * marks the point of attachment. Biotin = O=C1N[C@H]2[C@H](CS[C@H]2CCCCC(=O)*)N1

Assays:
[1] = tested on: Sim3-FLAG; experiment: Biotinylated peptide pull-down of Sim3-FLAG from yeast cell extract, immunoblot; format: binding, Schizosaccharomyces pombe
[2] = tested on: Ani2; experiment: 2D 1H ROESY NMR, cis-trans isomerization of NTD peptide by Ani2; format: biochemical, Schizosaccharomyces pombe
[3] = tested on: Ani1; experiment: 2D 1H ROESY NMR, cis-trans isomerization of NTD peptide by Ani1; format: biochemical, Schizosaccharomyces pombe
[4] = 2D 1H ROESY NMR of NTD peptide in the absence of isomerase; format: physicochemical; settings: pH 6.5, 25°C
Procedure, shortened: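 Synthetic NTD peptide at 2 mM in 20 mM phosphate buffer (90% H2O/10% D2O), pH 6.5, run at 25°C. No isomerase was added; the paired runs contained 0.03 mM bacterially produced Ani1 or Ani2.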

[5] = target: T1, Sim3-His, bacterially purified recombinant Sim3 protein (S. pombe, UniProt Q9USQ4 1-396); experiment: ITC
T1 sequence (looked up): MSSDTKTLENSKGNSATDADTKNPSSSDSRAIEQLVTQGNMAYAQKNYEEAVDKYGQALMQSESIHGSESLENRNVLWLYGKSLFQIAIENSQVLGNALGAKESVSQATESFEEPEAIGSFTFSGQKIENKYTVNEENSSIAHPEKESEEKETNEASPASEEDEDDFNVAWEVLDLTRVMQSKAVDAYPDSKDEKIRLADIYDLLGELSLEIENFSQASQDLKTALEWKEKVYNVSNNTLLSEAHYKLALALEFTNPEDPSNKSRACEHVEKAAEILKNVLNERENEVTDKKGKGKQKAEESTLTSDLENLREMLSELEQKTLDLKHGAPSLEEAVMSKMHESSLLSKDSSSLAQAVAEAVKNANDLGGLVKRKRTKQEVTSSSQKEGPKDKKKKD

In the case of `CC[C@H](C)[C@H](NC(=O)[C@@H]1CCCN1C(=O)[C@H](CC(=O)O)NC(=O)CNC(=O)[C@@H]1CCCN1C(=O)[C@H](CCC(=O)O)NC(=O)[C@H](C)NC(=O)[C@H](CCSC)NC(=O)[C@H](CC(C)C)NC(=O)[C@H](CO)NC(=O)[C@H](CCCCN)NC(=O)[C@H](CCCCN)NC(=O)[C@H](C)NC(=O)[C@@H](N)CCSC)C(=O)N1CCC[C@H]1C(=O)N[C@@H](CCCNC(=N)N)C(=O)N1CCC[C@H]1C(=O)N[C@@H](CCCNC(=N)N)C(=O)N[C@@H](CCCCN)C(=O)N[C@@H](CCCCN)C(=O)N[C@@H](CCCNC(=N)N)C(=O)N[C@@H](Cc1ccc(O)cc1)C(=O)N[C@@H](CCCNC(=N)N)C(=O)N1CCC[C@H]1C(=O)NCC(=O)N[C@H](C(=O)N[C@H](C(=O)N[C@@H](C)C(=O)N[C@@H](CC(C)C)C(=O)N[C@@H](CCCNC(=N)N)C(=O)N[C@@H](CCCCNC(=O)CCCC[C@@H]1SC[C@@H]2NC(=O)N[C@@H]21)C(=O)O)[C@@H](C)O)[C@@H](C)O` [WT SpCENP-A NTD] (H-MAKKSLMAEPGDPIPRPRKKRYRPGTTALRK(Biotin)-OH; N-terminus and C-terminus assumed), the “reduction of Sim3-FLAG interaction” value ([1]; WT peptide, absence of both ani1 and ani2, vs WT cells (1–0.57)) is reported as roughly 43% and the “effect of single null mutation of ani1 or ani2 on Sim3-FLAG binding (in words)” value ([1]; Δani1 or Δani2 single mutant cell extract, Figure 6B bottom gel) is reported as “did not grossly affect the binding”.

For SLMAEPGDPIPRPR, the cis-trans exchange cross-peaks ([2]; presence of 0.03 mM Ani2, 2 mM peptide, 20 mM phosphate (90% H2O + 10% D2O, pH 6.5), 25°C) was “two prominent and reproducible exchange cross-peaks corresponding to Ile14 and Arg16”, the “cross peaks corresponding to P10 or P13” value ([2]; presence of Ani2, 2 mM peptide, pH 6.5, 25°C) was “No cross peaks were found corresponding to P10 or P13” and the cis-trans exchange cross-peaks ([3]; presence of 0.03 mM Ani1, 2 mM peptide, 20 mM phosphate (90% H2O + 10% D2O, pH 6.5), 25°C) was “two prominent and reproducible exchange cross-peaks corresponding to Ile14 and Arg16”. For the same molecule, the “cross peaks corresponding to P10 or P13” value ([3]; presence of Ani1, 2 mM peptide, pH 6.5, 25°C) was “No cross peaks were found corresponding to P10 or P13”, the cis-trans exchange cross-peaks ([4]; absence of Ani1 or Ani2, 2 mM peptide, 20 mM phosphate) was “no cross-peaks were observed” and the “speed of the cis- and trans-conformational switch” value ([4]; absence of Ani1 or Ani2, too slow to be detected under the NMR time scale, 2 mM peptide) was less than 0.1 s⁻¹.

Work on MAKKSLMAEAGDAIARARKK (peptide, UniProt Q9Y812 1-20, looked up, also: biotinylated, position not given here) [SpCENP-A NTD 4PA peptide (quadruple P-to-A mutations of the GRANT prolines), biotinylated] yielded a Kd [5] of 4.5 µM.
